Most compounds without a hit are left out; they make up all but 2.6% or so of the library.
STEP inh: STEP phosphatase inhibitors, primary screen, biochemical, fluorescence intensity, uHTS. recombinant STEP, OMFP fluorogenic substrate. 0.25% of 360,000 active. inhibition, % at 20 µM. Tyrosine-protein phosphatase non-receptor type 5 (Homo sapiens), P54829;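 active = inhibition at 20 µM, scaled per plate between control wells, above about 37%, limit read from the data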
Target sequence (P54829 whole entry, looked up): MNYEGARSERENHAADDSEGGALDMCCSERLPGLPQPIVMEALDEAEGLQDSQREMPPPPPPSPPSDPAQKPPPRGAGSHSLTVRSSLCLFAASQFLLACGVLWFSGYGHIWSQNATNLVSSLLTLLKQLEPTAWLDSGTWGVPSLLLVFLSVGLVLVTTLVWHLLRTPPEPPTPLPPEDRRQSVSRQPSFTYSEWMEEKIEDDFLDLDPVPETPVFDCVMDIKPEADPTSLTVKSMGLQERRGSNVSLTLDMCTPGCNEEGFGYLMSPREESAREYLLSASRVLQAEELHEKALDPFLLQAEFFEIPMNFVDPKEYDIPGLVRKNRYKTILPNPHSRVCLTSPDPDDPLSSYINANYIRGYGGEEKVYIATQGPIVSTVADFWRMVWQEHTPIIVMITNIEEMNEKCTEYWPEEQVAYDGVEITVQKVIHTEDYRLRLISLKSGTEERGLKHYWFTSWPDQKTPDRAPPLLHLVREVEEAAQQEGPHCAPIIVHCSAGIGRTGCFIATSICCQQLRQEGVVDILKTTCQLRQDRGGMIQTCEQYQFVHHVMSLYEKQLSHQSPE
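System: STEP phosphatase, cell-free reaction; Buffer or medium: Bis-Tris pH 6.0 buffer with DTT, detergent; Incubation: 20 min at room temperature, dark; Measured by: fluorescence, 480/540 nm.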
LMPTP block: LMPTP phosphatase inhibitors, primary screen, biochemical, fluorescence intensity, uHTS | Low molecular weight phosphotyrosine protein phosphatase (Homo sapiens), P24666 | recombinant LMPTP-A, OMFP fluorogenic substrate | inhibition, % at 20 µM | 0.22% of 360,000 active | AID 651560, 2012;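 active = compounds that cut the enzyme signal by at least half of the control window in the single-dose screen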
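Test system – LMPTP-A phosphatase enzyme · Quantity – 0.625 nM LMPTP-A final · Reagent – OMFP substrate, 400 µM final · Dosing – one test concentration per compound, 20 µM, with 3% DMSO overall · Timing – 50 min enzyme reaction at room temperature, protected from light · Detection – fluorescence intensity · Controls – substrate-only low control, DMSO enzyme-plus-substrate high control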
NadD block: inhibitors of S. aureus NadD, primary screen, biochemical, colorimetric, uHTS; 0.78% of 360,000 active; inhibition, % at 20 µM; purified NadD enzyme, colorimetric absorbance read-out; AID 602399, 2012; in the data active = inhibition above about 26%
rCAG binder: binders of r(CAG) RNA repeats, primary screen, biochemical, fluorescence. inhibition, % at 3 µM. 1.3% of 370,000 active. AID 651821, 2012. r(CAG) RNA repeat, TO-PRO-1 dye displacement fluorescence;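 active = inhibition above the plate cutoff, the mean of all test compounds on that plate plus 3 SD, cut at about 35% in these data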;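 also: higher means more dye released from RNA so lower well fluorescence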
Scp1 inh: Scp-1 phosphatase inhibitors, primary screen, biochemical, colorimetric, uHTS | Carboxy-terminal domain RNA polymerase II polypeptide A small phosphatase 1 (Homo … | Recombinant Scp1, phosphopeptide, malachite green phosphate absorbance | inhibition, % at 20 µM | 0.88% of 340,000 active | AID 493091, 2011;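 active = inhibition above about 50% at 20 µM, limit read from the data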
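Assay system: SCP-1 catalytic fragment, aa 76-261 | Buffer or medium: Tris acetate buffer pH 5.5 with MgCl2 and Tween-20 | Compound: One concentration, 20 µM, with 1.0% DMSO | Also added: Phospho 17-mer peptide substrate | Signal: Absorbance at 630 nm | Incubation: 45 min enzyme reaction at room temperature | Measure: % inhibition of SCP-1 phosphate liberation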
NadD inh conf: inhibitors of S. aureus NadD, confirmation, biochemical, colorimetric, single concentration | purified S. aureus NadD, colorimetric enzyme assay | AID 624309, 2012 | inhibition, % at 20 µM | 13% of 2,000 active | shares compounds with NadD block; in the data active = inhibition mostly above about 42%, no sharp cut-off; inactive = mostly below about 42%
Numbers stand for hits; i = inactive; nt = no result shown.

SMILES | STEP inh | LMPTP block | NadD block | rCAG binder | Scp1 inh | NadD inh conf
CNC(=O)c1[nH]cnc1C(=O)Nc1ccc(Cl)cc1 | i | i | i | i | i | nt
O=S(=O)(Nc1cccc(-c2ccc(N3CCCCCC3)nn2)c1)c1ccc(C(F)(F)F)cc1 | i | i | 36 | i | i | i
CCCCNC(=O)C[C@H]1C[C@@]2(C(=O)OCC)CCCC3=C2N(CCC3)C1=O | nt | nt | nt | i | nt | nt
Cc1ccc(-c2nc3ccccc3[nH]2)cc1NC(=O)c1sc2cc(Cl)ccc2c1Cl | i | i | 29 | i | i | i
NS(=O)(=O)c1cccc(NC(=O)CN2CCc3ccccc32)c1 | i | i | 37.7 | i | i | i
COc1cc(NC(=S)N2CCN(CCO)CC2)c(OC)cc1Cl | i | i | i | i | i | nt
Cc1cc(-n2c(SCC(=O)Nc3ccc(Br)cc3)nc3n[nH]c(C)c3c2=N)ccc1Cl | i | i | 31.8 | i | i | i
CN[C@H]1C[C@H]2c3cc(-c4ccccc4C)ccc3CCN2C[C@H]1[C@H](C)O | nt | nt | nt | i | nt | nt
COC(=O)C1CN(Cc2ccc(F)cc2)CCS(=O)(=O)N1Cc1ccc(C(F)(F)F)cc1 (stereo not drawn) | nt | nt | nt | i | nt | nt
Nc1c(Cl)cc(-c2csc(N3CCCC3c3nc4cc(Cl)c(N5CCCCC5)cc4n3CCCO)n2)cc1Cl (stereo not drawn) | i | i | 31.6 | i | i | i
CCSc1nnc(NC(=O)c2cccc(S(=O)(=O)N(C)c3ccccc3)c2)s1 | i | i | i | i | i | nt
COC(=O)[C@]1(CNS(=O)(=O)c2ccc(F)cc2)CC(=O)N(C)[C@@H]1c1ccccc1 | nt | nt | nt | i | nt | nt
Cc1ccc(/C=C2\SC(=S)N(NS(=O)(=O)c3ccc(C)cc3)C2=O)cc1 | i | i | i | i | i | nt
Cc1nc(NC(=O)c2ccco2)sc1-c1csc(Nc2ccc(Cl)cc2Cl)n1 | i | i | 53 | 48 | i | i
CCCn1c(=O)c(C(=O)NNS(=O)(=O)c2ccc(Cl)cc2)c(O)c2ccccc21 | i | i | 30.1 | i | i | i
COC(=O)[C@@H](N[C@H](/C=C/c1ccccc1)[C@@H](O)Cc1ccccc1)C(C)C | nt | nt | nt | i | nt | nt
O=C(Nc1ccccc1)c1nc[nH]c1C(=O)NCCN(CCNC(=O)c1[nH]cnc1C(=O)Nc1ccccc1)CCNC(=O)c1[nH]cnc1C(=O)Nc1ccccc1 | i | i | 57 | i | i | i
O=C(CC(c1ccccc1)(c1ccccc1)c1ccccc1)N[C@@H](Cc1ccccc1)C(=O)O | i | i | i | i | i | nt
O=[N+]([O-])c1cc(S(=O)(=O)Nc2cccc(Cl)c2)ccc1N/N=C/c1ccc(N2CCOCC2)cc1 | i | i | 28 | i | i | i
Cc1ccc(Cl)cc1Nc1nc(-c2sc(NC(=O)c3ccco3)nc2C)cs1 | i | i | 36 | i | i | i
Cc1csc(NC(=O)CSc2nnc(NC(=O)COc3ccc(Cl)cc3)s2)n1 | i | i | 35.1 | i | i | i
COc1ccc(NC(=O)c2cccc(N3C(=O)c4ccc(C(=O)Nc5ccc(OC)c(O)c5)cc4C3=O)c2)cc1O | i | i | 44.2 | i | i | i
Cc1cccn2c(=O)c3cc(C(=O)NCCc4ccccc4)c(=N)n(Cc4ccco4)c3nc12 | i | i | i | i | i | nt
O=C(CCc1nc(-c2ccccc2F)no1)Nc1cccnc1 | i | i | 66.3 | i | i | i
Cc1ccc(Cn2c(C3CCCN3c3nc(-c4cc(Cl)c(N)c(Cl)c4)cs3)nc3cc(Cl)c(Cl)cc32)cc1 (stereo not drawn) | i | i | 51.3 | i | i | 43.3
SMILES | STEP inh | LMPTP block | NadD block | rCAG binder | Scp1 inh | NadD inh conf
COC(=O)[C@]12C[C@H](CC(=O)N3CCN(C(=O)C4CC4)CC3)C(=O)N(Cc3ccc(Cl)cc3Cl)C1=C[C@H](C(C)(C)C)O[C@@H]2C | nt | nt | nt | i | nt | nt
Cc1ccccc1C(=O)NNC(=O)c1ccc2nc[nH]c2c1 | i | i | i | i | i | nt
CCCC(C)C(=O)Nc1nc(C)c(-c2csc(Nc3cc(Cl)ccc3C)n2)s1 (stereo not drawn) | i | i | 28 | i | i | i
C=CCn1c(SCC(=O)c2ccc(-c3ccccc3)cc2)nnc1-c1ccc(OC)cc1 | nt | nt | nt | i | nt | nt
C[C@H]1COc2cccc(N3CCSCC3)c2S(=O)(=O)N1C | nt | nt | nt | i | nt | nt
Cc1noc(C)c1NC(=O)N(C)C[C@@H]1Oc2c(NC(=O)NC(C)C)cccc2C(=O)N([C@@H](C)CO)C[C@@H]1C | i | i | i | i | i | nt
Cc1nc(NC(=O)c2ccco2)sc1-c1csc(Nc2ccc(Cl)cc2)n1 | i | i | 36 | i | i | i
CC1CCN(C2=NC(=O)N(c3ccc(Br)cc3)C(=O)C2)CC1 | nt | nt | nt | i | nt | nt
COC(=O)[C@]12C[C@H](CC(=O)NCc3ccc(C)o3)C(=O)N(Cc3ccccc3)C1=C[C@H](C1CCCC1)O[C@@H]2C | nt | nt | nt | i | nt | nt
CC(C)(C)c1ccc(CC(=O)N2CCC2(C)C(=O)NS(=O)(=O)c2ccc3c(c2)CCO3)cc1 (stereo not drawn) | i | i | i | i | nt | nt
O=C(/C=C/c1ccco1)NC(=S)Nc1ccc(O)c(-c2nc3ccccc3s2)c1 | i | i | 47 | i | i | i
O=C(CNc1cccc2ccccc12)N/N=C/c1ccccn1 | i | i | 47.7 | i | i | i
Cc1ccccc1Nc1nn2c(=O)c3ccccc3nc2s1 | i | i | i | i | i | nt
CC(C)(C)OC(=O)NCc1ccc(NC(=O)c2nc[nH]c2C(=O)N[C@@H](Cc2ccccc2)C(=O)OC(C)(C)C)cc1 | i | i | 30 | i | i | i
O=C(NNC(=O)c1cc2ccccc2cc1O)c1cccs1 | i | i | i | i | i | nt
COc1ccc(-c2nc(NC(=O)C3=NN(c4cccc(C)c4)C(=O)CC3)sc2C)cc1 | i | i | 31.1 | i | i | i
CC1(C)CC(=O)C=C(Nc2ccccc2NC(=O)c2cc(F)cc(F)c2)C1 | nt | nt | nt | i | nt | nt
Cc1cccc(N(CC(=O)NC2CCCC2)C(=O)c2cc3cc4cccc(C)c4nc3s2)c1C | i | i | 39.9 | i | i | i
Cc1cccc(NC(=O)NCCCN2CCN(c3ccc(F)cc3)CC2)c1 | nt | nt | nt | i | nt | nt
O=C(Nc1nc(C2C3CC4CC(C3)CC2C4)cs1)c1cc2cc([N+](=O)[O-])ccc2oc1=O (stereo not drawn) | i | i | 35.1 | i | i | i
Cc1oc(C)c2c(=O)ccc3c(c12)OC(N)=C(C#N)C3c1ccccc1 (stereo not drawn) | i | i | i | i | i | nt
Cc1cccc(Nc2nnc(SC/C(O)=C(\C#N)c3nc4ccccc4[nH]3)s2)c1C | i | i | 45.2 | i | i | i
Cc1cccc(NCc2ccc(O)c3ncccc23)c1 | i | i | 37.0 | i | i | i
NC(=O)[C@H]1CC2(CC(c3cccc(NC(=O)COc4ccc(Cl)cc4)c3)=NO2)CN1C(=O)Cc1ccc([N+](=O)[O-])cc1 (stereo partly drawn) | i | i | 32.6 | i | i | i
